≈ marks a conversion by molar mass, not a printed value.
Columns and labels:
Bacillus subtilis = experiment: Antibacterial activity against Bacillus subtilis ATCC 6633 after 24 hrs by MTT assay; format: functional; details: ATCC 6633, 24 h
Method in brief: (§1)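 MICs by broth microdilution in Mueller-Hinton medium. Compounds were taken from a 100 μg/mL DMSO stock into sterile medium and serially diluted. Inoculum about 10⁵ cfu/mL, incubated 37 °C for 24 h, and MIC read visually. MTT (2 mg/mL in PBS pH 7.4) was then added for 4–5 h at room temperature, dye extracted with acidified isopropanol for 12 h, OD read at 550 nm.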

Staphylococcus aureus = experiment: Antibacterial activity against Staphylococcus aureus ATCC 6538 after 24 hrs by MTT assay; format: functional; details: ATCC 6538, 24 h; method in brief: as §1
Escherichia coli = experiment: Antibacterial activity against Escherichia coli ATCC 35218 after 24 hrs by MTT assay; format: functional; details: ATCC 35218, 24 h; method in brief: as §1
Pseudomonas aeruginosa = experiment: Antibacterial activity against Pseudomonas aeruginosa ATCC 13525 after 24 hrs by MTT assay; format: functional; details: ATCC 13525, 24 h; method in brief: as §1
[1] = Inhibition of Escherichia coli N-terminal His-tagged FabH expressed in Escherichia coli BL21(DE3) using [3H]-acetyl-CoA after 25 mins by liquid scintillation counting
Method in brief: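 His-tagged E. coli FabH was expressed with IPTG induction, purified on Ni-NTA and stored in Tris pH 7.6 with DTT and glycerol. Assay in 20 mM sodium phosphate pH 7.0 with 0.5 mM DTT, 0.25 mM MgCl₂, […] ACPS-converted holo-ACP and 1 nM FabH. Started with 25 μM acetyl-CoA plus [³H]acetyl-CoA, run 25 min, stopped with TCA; pellet counted by scintillation. Inhibitors added in DMSO (final ≤2%) for IC50.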

[2] = Toxicity in RBC assessed as hemolysis; format: cell-based; details: erythrocyte

SMILES	MIC (Bacillus subtilis)	MIC (Staphylococcus aureus)	MIC (Escherichia coli)	MIC (Pseudomonas aeruginosa)	IC50 [1]	MHC [2]
Oc1c(Br)cc(Br)cc1/C=N/c1ccc(NC(=S)Nc2ccccc2)cc1	> 100 µg/mL	> 100 µg/mL	> 100 µg/mL	> 100 µg/mL		
Oc1ccc(Br)cc1/C=N/c1ccc(NC(=S)Nc2ccccc2)cc1	50 µg/mL (≈ 117 µM)	50 µg/mL (≈ 117 µM)	25 µg/mL (≈ 58.6 µM)	25 µg/mL (≈ 58.6 µM)	39 µM	> 10000 µg/mL
Fc1ccccc1/C=N/c1ccc(NC(=S)Nc2ccccc2)cc1	> 100 µg/mL	> 100 µg/mL	> 100 µg/mL	> 100 µg/mL		
S=C(Nc1ccccc1)Nc1ccccc1/N=C/c1ccc(Cl)cc1	> 100 µg/mL	> 100 µg/mL	> 100 µg/mL	> 100 µg/mL		
COc1ccc(/C=N/c2ccccc2NC(=S)Nc2ccccc2)cc1	> 100 µg/mL	> 100 µg/mL	> 100 µg/mL	> 100 µg/mL		
Fc1ccc(/C=N/c2ccc(NC(=S)Nc3ccccc3)cc2)cc1	50 µg/mL (≈ 143 µM)	25 µg/mL (≈ 71.5 µM)	50 µg/mL (≈ 143 µM)	50 µg/mL (≈ 143 µM)		
S=C(Nc1ccccc1)Nc1ccc(/N=C/c2ccc(Br)cc2)cc1	50 µg/mL (≈ 122 µM)	50 µg/mL (≈ 122 µM)	25 µg/mL (≈ 60.9 µM)	25 µg/mL (≈ 60.9 µM)	40.8 µM	> 10000 µg/mL
Oc1ccc(Br)cc1/C=N/c1ccccc1NC(=S)Nc1ccccc1	> 100 µg/mL	> 100 µg/mL	> 100 µg/mL	> 100 µg/mL		
S=C(Nc1ccccc1)Nc1ccc(/N=C/c2cccc(Br)c2)cc1	> 100 µg/mL	> 100 µg/mL	> 100 µg/mL	> 100 µg/mL		
O=[N+]([O-])c1ccccc1/C=N/c1ccc(NC(=S)Nc2ccccc2)cc1	50 µg/mL (≈ 133 µM)	25 µg/mL (≈ 66.4 µM)	> 100 µg/mL	> 100 µg/mL		
Oc1c(Br)cc(Br)cc1/C=N/c1ccccc1NC(=S)Nc1ccccc1	> 100 µg/mL	> 100 µg/mL	> 100 µg/mL	> 100 µg/mL		
Oc1ccccc1/C=N/c1ccccc1NC(=S)Nc1ccccc1	> 100 µg/mL	> 100 µg/mL	> 100 µg/mL	> 100 µg/mL		
CC1(C)S[C@@H]2[C@H](NC(=O)Cc3ccccc3)C(=O)N2[C@H]1C(=O)O [PENICILLIN G]	1.56 µg/mL (≈ 4.67 µM)	6.25 µg/mL (≈ 18.7 µM)	3.13 µg/mL (≈ 9.36 µM)	6.25 µg/mL (≈ 18.7 µM)		
S=C(Nc1ccccc1)Nc1ccccc1/N=C/c1ccc(Br)cc1	50 µg/mL (≈ 122 µM)	> 100 µg/mL	> 100 µg/mL	> 100 µg/mL		

More lines, main results first:

MIC (Bacillus subtilis)	MIC (Staphylococcus aureus)	MIC (Escherichia coli)	MIC (Pseudomonas aeruginosa)	IC50 [1]	SMILES	MHC [2]
50 µg/mL (≈ 133 µM)	50 µg/mL (≈ 133 µM)	25 µg/mL (≈ 66.4 µM)	50 µg/mL (≈ 133 µM)		O=[N+]([O-])c1ccc(/C=N/c2ccc(NC(=S)Nc3ccccc3)cc2)cc1	
25 µg/mL (≈ 72.4 µM)	25 µg/mL (≈ 72.4 µM)	12.5 µg/mL (≈ 36.2 µM)	25 µg/mL (≈ 72.4 µM)	25.9 µM	Cc1ccc(/C=N/c2ccc(NC(=S)Nc3ccccc3)cc2)cc1	> 10000 µg/mL
6.25 µg/mL (≈ 14.3 µM)	3.13 µg/mL (≈ 7.15 µM)	1.56 µg/mL (≈ 3.57 µM)	3.13 µg/mL (≈ 7.15 µM)	4.3 µM	S=C(Nc1ccccc1)Nc1ccc(/N=C/c2ccc(OCc3ccccc3)cc2)cc1	> 10000 µg/mL
12.5 µg/mL (≈ 34.2 µM)	6.25 µg/mL (≈ 17.1 µM)	6.25 µg/mL (≈ 17.1 µM)	3.13 µg/mL (≈ 8.55 µM)	15.6 µM	S=C(Nc1ccccc1)Nc1ccc(/N=C/c2ccc(Cl)cc2)cc1	> 10000 µg/mL
0.39 µg/mL (≈ 0.807 µM)	3.13 µg/mL (≈ 6.47 µM)	1.56 µg/mL (≈ 3.23 µM)	3.13 µg/mL (≈ 6.47 µM)		NC[C@H]1O[C@H](O[C@H]2[C@H](O)[C@@H](O[C@H]3O[C@H](CO)[C@@H](O)[C@H](N)[C@H]3O)[C@H](N)C[C@@H]2N)[C@H](N)[C@@H](O)[C@@H]1O [BEKANAMYCIN]	
12.5 µg/mL (≈ 31.2 µM)	12.5 µg/mL (≈ 31.2 µM)	12.5 µg/mL (≈ 31.2 µM)	25 µg/mL (≈ 62.4 µM)	30.4 µM	S=C(Nc1ccccc1)Nc1ccc(/N=C/c2ccc(Cl)cc2Cl)cc1	> 10000 µg/mL
25 µg/mL (≈ 69.2 µM)	50 µg/mL (≈ 138 µM)	50 µg/mL (≈ 138 µM)	25 µg/mL (≈ 69.2 µM)	48.1 µM	COc1cccc(/C=N/c2ccc(NC(=S)Nc3ccccc3)cc2)c1	> 10000 µg/mL
12.5 µg/mL (≈ 32.7 µM)	6.25 µg/mL (≈ 16.4 µM)	3.13 µg/mL (≈ 8.2 µM)	3.13 µg/mL (≈ 8.2 µM)	9.5 µM	Oc1ccc(Cl)cc1/C=N/c1ccccc1NC(=S)Nc1ccccc1	> 10000 µg/mL
25 µg/mL (≈ 72 µM)	6.25 µg/mL (≈ 18 µM)	12.5 µg/mL (≈ 36 µM)	6.25 µg/mL (≈ 18 µM)	28.7 µM	Oc1ccccc1/C=N/c1ccc(NC(=S)Nc2ccccc2)cc1	> 10000 µg/mL
12.5 µg/mL (≈ 32.7 µM)	12.5 µg/mL (≈ 32.7 µM)	6.25 µg/mL (≈ 16.4 µM)	6.25 µg/mL (≈ 16.4 µM)	12.8 µM	Oc1ccc(Cl)cc1/C=N/c1ccc(NC(=S)Nc2ccccc2)cc1	> 10000 µg/mL
